According to ChEMBL document CHEMBL3872263, “Synthesis and biological evaluation of phosphate isosters of fosmidomycin and analogs as inhibitors of Escherichia coli and Mycobacterium smegmatis 1-deoxyxylulose 5-phosphate reductoisomerases” (Bioorg Med Chem, 2017):

Columns and labels:
Escherichia coli [1] = assay: Growth inhibition of Escherichia coli XL1 blue at 2 nmol/disc incubated overnight by paper disc diffusion method; assay type: functional
Method in brief: (§1)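 Paper disc diffusion on E. coli XL1 Blue growing on LB-agar; 6 mm paper discs impregnated with test compound at the stated amount per disc; plates incubated overnight at 37°C, then growth inhibition read.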

[2] = Inhibition of Escherichia coli His6-tagged DXR preincubated for 2 mins in presence of NADPH followed by DXP substrate addition
Method in brief: (§2)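 Recombinant His-tagged DXR was assayed at 37°C in 50 mM Tris/HCl pH 7.5 with 3 mM MgCl2 and 2 mM DTT. The enzyme was pre-incubated for 2 min with NADPH and the inhibitor at a range of concentrations, then DXP was added to start the reaction and residual activity was measured. IC50 was read from a plot of percent residual activity versus log inhibitor concentration.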

[3] = Inhibition of Mycobacterium smegmatis His6-tagged DXR preincubated for 2 mins in presence of NADPH followed by DXP substrate addition; design: species or system Mycolicibacterium smegmatis; method in brief: as §2
Escherichia coli [4] = assay: Growth inhibition of Escherichia coli XL1 blue at 100 nmol/disc incubated overnight by paper disc diffusion method; assay type: functional
Method in brief: (§3)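 Paper disc diffusion assay on E. coli XL1 Blue grown in LB agar. 6 mm paper discs were impregnated with the stated amount of compound, and plates were incubated overnight at 37°C.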

Escherichia coli [5] = assay: Growth inhibition of Escherichia coli XL1 blue at 160 nmol/disc incubated overnight by paper disc diffusion method; assay type: functional; method in brief: as §3
Escherichia coli [6] = assay: Growth inhibition of Escherichia coli XL1 blue at 400 nmol/disc incubated overnight by paper disc diffusion method; assay type: functional; method in brief: as §1
Escherichia coli [7] = assay: Activity at Escherichia coli DXR assessed as ratio of Kcat to Km […] in presence of NADPH by Lineweaver-burk plot method
Escherichia coli [8] = assay: Growth inhibition of fosmidomycin resistant Escherichia coli incubated overnight by paper disc diffusion method; assay type: functional
Escherichia coli [9] = assay: Growth inhibition of Escherichia coli XL1 blue at 80 nmol/disc incubated overnight by paper disc diffusion method; assay type: functional; method in brief: as §1

| Compound | IC50 [2] | IC50 [3] | also measured |
| --- | --- | --- | --- |
| CC(=O)N(O)CCCP(=O)(O)O [FR-900098] | 4 nM |  | diameter of the inhibition zone (DIZ) (Escherichia coli [1]): 32 mm |
| O=CN(O)CCOP(=O)(O)O | 342 nM | 2100 nM | diameter of the inhibition zone (DIZ) (Escherichia coli [5]): 24 mm |
| CN(O)C(=O)CCOP(=O)(O)O | 46 nM | 233 nM | diameter of the inhibition zone (DIZ) (Escherichia coli [5]): 20 mm |
| CC(=O)[C@@H](O)[C@H](O)CCP(=O)(O)O |  |  | kcat/Km (Escherichia coli [7]): 11700 M⁻¹ s⁻¹ |
| O=C(CCCP(=O)(O)O)NO | 170 nM |  | diameter of the inhibition zone (DIZ) (Escherichia coli [6]): 12 mm |
| CN(O)C(=O)CCCP(=O)(O)O | 48 nM |  | diameter of the inhibition zone (DIZ) (Escherichia coli [8]): 18 mm; diameter of the inhibition zone (DIZ) (Escherichia coli [9]): 30 mm |
| CC(=O)[C@@H](O)[C@H](O)COP(=O)(O)O |  |  | kcat/Km (Escherichia coli [7]): 412000 M⁻¹ s⁻¹ |

The next lines start with results.

| IC50 [2] | IC50 [3] | Compound | also measured |
| --- | --- | --- | --- |
| 42 nM |  | O=CN(O)CCCP(=O)(O)O [FOSMIDOMYCIN] | diameter of the inhibition zone (DIZ) (Escherichia coli [1]): 34 mm |
| 77 nM | 279 nM | CC(=O)N(O)CCOP(=O)(O)O | diameter of the inhibition zone (DIZ) (Escherichia coli [4]): 27 mm |
| 2600 nM | 9200 nM | O=C(CCOP(=O)(O)O)NO | diameter of the inhibition zone (DIZ) (Escherichia coli [6]): <10 mm |
